Fewer inactive variants are shown than the library holds.

First the molecules themselves.
B1: tRNA (parent)
chain: GUUCCGUUGGCGUAAUGGUAACGCGUCUCCCUCCUAAGGAGAAGACUGCGGGUUCGAGUCCCGUACGGAACG

In this series the parent is B1. The experiment in a line: yeast fitness relative to wild type (ratio to wild type); higher = fitter; tRNA-Arg(CCU), competitive growth, 37 C, YPD. An outline of the steps: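 The tRNA-Arg(CCU) gene variants were made by chemical synthesis with a 3% per-site mutation rate at 69 sites and inserted at the native genomic locus of Saccharomyces cerevisiae. After pooling, the strains were competed in YPD at 37°C for 24 hours in six parallel replicates. Gene amplicons from the start population and each end population were read by 100-nucleotide paired-end sequencing, and Darwinian fitness relative to wild type was taken from genotype frequency changes. Genotypes needed ≥ 100 starting reads, and estimates < 0.5 were set to 0.5.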
For the variant GUUCCGUUGGCGAAAUGGUAACGCGUCUCCCUCCUAAGGAGAAGACUGCUGGUUCGAGUCCCGUACGGAACG, the yeast fitness stood at 0.838. For the variant GUUCCAUUGGCGUAAUGGUAACGCGUCUCCCUCCUAAGGAGGAGACUGCCGGUUCGAGUCCCGUACGGAACG, the yeast fitness was determined as 0.62.

In the case of GUUUCGUUGGCGUAAUGGUUACGCGUCUCCCUCCUAAGGAGAAGACUGCAGAUUCGAGUUGCGUACGGAACG, the yeast fitness is ≤ 0.5. On to GUUCCGUUGGCGUAAUGGUAACGCGUCUCUCUCCUAAGGAGACGACUGCGGGUUCGAAUCCCGUACGGAACG, for which the yeast fitness is 0.99. On to GGUCCGUUCGCGUAAUGGUGACGCGUCUCCCUCCUAAGGAGCGGAGUGUGGGUUCGAGUCCCGUACGGCACG, for which the yeast fitness is ≤ 0.5.

As to GUUCCGUGGGCGUAAUGGUAAAGCGUUUCCCUCCUAAGGUGAAGACUGCGGGUUCGAGUCCCGUACGGAACG, the yeast fitness was ≤ 0.5. GUUACGUUGGCGUAAUGGUAACGCGUCUGCAUCCUAAGGAGAAGACUGCGGGUUCGAGUCCCGUACAGAACG: the yeast fitness is ≤ 0.5. As for GUUCCGUUGGAGUAAUGGUAACGCGUCUCCCUCCUAAGGAGAGGACUGCGGGUUCGAGUCUCGUACGGAACG, the yeast fitness was ≤ 0.5. On to GUUCCGUCGGCGUAAUGGUUUCGCGGCUCCAUCCUAAGGAGAAGUCUGCGGGUUCGAGUCCCGUACGGAACG, for which the yeast fitness amounted to 0.54.

With GUUCAGUUGGCGUAAUGGUAACGUCUCUCGCUCCUAAGGAGAAGACUGCCGGUUCAAGUCCCGUUCGGAACG, the yeast fitness was ≤ 0.5. As for GUUCCGUUGGCGUAAUGGUUACGCGUCUCCCUCCUAAAGAGAAGAAUGCGGGUUCGAGUCCCGUACGGAACG, the yeast fitness came to 0.541.

In the case of GUUCCGUUGGCGUUAUGGUAACGCAUUUCCCUCCUAAGGAGAAGACUGCGGGUUGGAGUCCCGUACGGAACG, the yeast fitness is ≤ 0.5. Consider GUUGCGUUGGCGUAAUGGUAACGCAUCUCCCUCCUAAGGAGAAGACUGCGGGUUCGAGUGCGGUACGGAACG, for which the yeast fitness came out at 0.57.

As for GUUCCGUUGGCGUUAUGGUCACGCGUCCCCCUCCUAAGGAGAAGAUUGCGGGUUCGAAUCCCGUACGGAACG, the yeast fitness was 0.678.

On to GUUCCGUAGACGCUAUGGUAACGCGUGUCCCUCCUAAGGAGAAGACCGCGGGUUCGAGUCCAGUACGGAACG, for which the yeast fitness was ≤ 0.5.

In the case of GUUCCGUUGGCGUAAUGGUAACGCGUCUCCCUCCUACGGAGAAGAGUGCGGGUUCGAGUCCGGUACGGAACG, the yeast fitness came out at 0.654.

As for GUUCCCUUGGCGUAAUGGUAACGCGUCUCCCUCGUAAAGAGAAGACUGCGGGUUCGAGUCCCGAACGGAACG, the yeast fitness is ≤ 0.5. Turning to GUUCCGUUGGCGUAAUGGUAACGCGUCUCCCUCCUAAGGAAAAGACUGCAGGUUCGAGUCCCGUACGGAACG, the yeast fitness was determined as 0.807. As to GUUCCGAUGGCGUAAUGUUAACGCGUCUCCUUCCUAAGGAGAAGACUGGGGGUUCGAGUCCCGUACGGAACG, the yeast fitness was ≤ 0.5. For GUUCCGUUGGCGUAAGGGUAACGCGUCUCCCUCCUAAGGAGCAGACCGCGGGUUCGAGUCCCGUACGGAACG, the yeast fitness was 0.676. As for GUUCCGUUGGCGUAAUGGUAACGCGUCUCCCUGCUAAGGAGAAGACUGCGGGUUCGAGUCCCGUACGGUACG, the yeast fitness stood at 0.764.

Regarding GUUCCGUUGGCGUAUUGGUAAUGCGUCUCCCUCCUAAGGAGAAGACUGCGGGUUCGUGUCCCGUACGGAACG, the yeast fitness is ≤ 0.5. Turning to GUUCCGUUGGAGAUAUGGUAACCCGUCUCCCUCCUAAGGAGAAGACUGCGGGUUCGAGUCCCGUACGGUACG, the yeast fitness was ≤ 0.5. Consider GUGCCGUUGGCGUAAUGGUAACGCGUCUCGCUCCUAAGGAGAAGACUGCGGGUUCGAGUCCCGUACGGAACG, for which the yeast fitness was ≤ 0.5. On to GUUCCGUUGGCGUAAUGGUAACGGGUCUCCCUCCUAAGGAGAAGACUGCGGGUUCGUGUCCCGUACGGCACG, for which the yeast fitness is ≤ 0.5. With GUUCCGUUGGCGUAAUGGUUACGCGUCUUUCUCCUAAGGAGAAGACUGCGGGUUCGAGACCCGUACAGAACG the figure was ≤ 0.5; with GUUCCGUUGGCGUAAUGGUAUCGCGUCUCCCUCCUAAGGAGAAGACUGCGGGUUCGCGUCCCGUACGGAACG, 0.619.

For the variant GUUCCGUUGGUGUGAUGGUAACGCGUCUCCCUCCCAAGGAGAAGACUGCGGGUUCGAGUCCCGUACGGAUCG, the yeast fitness was ≤ 0.5. Take GUUCCGUAGGCGUAAUGGUAACGCGGCUCCCUCCCAAGGAGAAGACUGCGGGUUCGAGUCCCAUACGGAGCG: the yeast fitness is ≤ 0.5. With GAUCCGAUGGCGUAAUGGUAACGCGUCUCCCACCUAAGGAGAAGACUGCGGGUUCGAGUCCCGUACGGAACG the figure was ≤ 0.5; with GAUCGGUUGGCGUAAUGGUAACGCGUCUCCCUCCUAAGGAGUAGACUGCGGGUUCGAGUCCCGUACGGAACG, ≤ 0.5.

Consider GUUCCGUUGGCGUAAUGGUAACGCGUCUCCCUCCUAAGGAGAAGCCUGCGGGUUCGAGUCGCGUACGGAACG, for which the yeast fitness came to 0.591. As for GUUCUGUUGGCGUAAAGGUAACGCGUCUCCCUCAUAAGGAGAAGACUGCGGGUUCGAGUCCCGUACGGAACG, the yeast fitness is ≤ 0.5. In the case of GUUACGUUGGCGUUAUGGUAACGCGUCUCCCUCCUAAGGAGACGACUGCGGGUUCGAGUCCCGUUCGGAACG, the yeast fitness is ≤ 0.5. Regarding GGUCCGUUGCCGUAAUGGUAACGCGUCUCCCUCCUAAGGAGAAGACUGCGGGUUCGAGUCCCGUCCGGAACG, the yeast fitness was ≤ 0.5. Regarding GUGCCGUAGGCGUAAUGGUAACGCGUCUCCAUCCUAAGGAGAAGACUGCGGGUUUGAGUCCCGUACGGAACG, the yeast fitness was ≤ 0.5. With GUUCCGUUGGCGUAAUGGUAACGCGUCUCCCUCCUAAGGAGAACACUGCGGGUUCGAGUCCCGUACUGAACG the figure was 0.855. Regarding GUUCUGCUGGCGUAAUGGUAACGCGUCUCCCUCCUAAGGAGAAGACUGCGGGUUCGAGUCCCGUACGGAACG, the yeast fitness came out at 0.92.

These data come from the RNAGym collection of RNA variant scans (doi:10.1126/science.aae0568).
